Values after ≈ are worked out from the molar mass of the structure shown. Active and inactive are the calls of the source. The calls are words filed in the database; no cut-off is given here.
Experiments:
[1] = target: T1, Proteinase-activated receptor 1 (Homo sapiens) (UniProt P25116); conditions: Plasma, 3 uM
T1 sequence (whole entry): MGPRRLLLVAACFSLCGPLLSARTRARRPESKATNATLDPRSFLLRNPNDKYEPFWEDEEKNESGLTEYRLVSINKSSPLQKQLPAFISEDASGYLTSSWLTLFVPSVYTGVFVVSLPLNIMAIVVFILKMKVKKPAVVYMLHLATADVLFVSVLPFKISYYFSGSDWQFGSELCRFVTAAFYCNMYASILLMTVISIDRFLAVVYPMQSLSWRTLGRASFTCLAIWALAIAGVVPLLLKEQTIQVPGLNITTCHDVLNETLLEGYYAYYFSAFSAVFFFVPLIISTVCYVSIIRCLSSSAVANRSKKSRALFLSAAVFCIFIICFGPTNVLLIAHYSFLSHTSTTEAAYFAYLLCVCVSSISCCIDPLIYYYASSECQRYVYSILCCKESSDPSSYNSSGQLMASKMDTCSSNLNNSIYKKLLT

Plasma [2] = experiment: Plasma protein binding in human; type: ADME, cell-free
Plasma [3] = experiment: Metabolic stability in mouse plasma assessed as compound remaining at 5 uM after 5 hrs; type: ADME, cell-free
Outline: (§1)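 Compound incubated in human or mouse plasma; stability reported as percent remaining after 5 h.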

[4] = target: T1, Proteinase-activated receptor 1 (Homo sapiens); conditions: 3 uM
Plasma [5] = experiment: Metabolic stability in human plasma assessed as compound remaining at 5 uM after 5 hrs; type: ADME, cell-free
Outline: as §1

[6] = target: cGMP-inhibited 3',5'-cyclic phosphodiesterase 3A (Homo sapiens) (UniProt Q14432); experiment: Inhibition of PDE3A
Sequence of cGMP-inhibited 3',5'-cyclic phosphodiesterase 3A (Homo sapiens) (Q14432 whole entry): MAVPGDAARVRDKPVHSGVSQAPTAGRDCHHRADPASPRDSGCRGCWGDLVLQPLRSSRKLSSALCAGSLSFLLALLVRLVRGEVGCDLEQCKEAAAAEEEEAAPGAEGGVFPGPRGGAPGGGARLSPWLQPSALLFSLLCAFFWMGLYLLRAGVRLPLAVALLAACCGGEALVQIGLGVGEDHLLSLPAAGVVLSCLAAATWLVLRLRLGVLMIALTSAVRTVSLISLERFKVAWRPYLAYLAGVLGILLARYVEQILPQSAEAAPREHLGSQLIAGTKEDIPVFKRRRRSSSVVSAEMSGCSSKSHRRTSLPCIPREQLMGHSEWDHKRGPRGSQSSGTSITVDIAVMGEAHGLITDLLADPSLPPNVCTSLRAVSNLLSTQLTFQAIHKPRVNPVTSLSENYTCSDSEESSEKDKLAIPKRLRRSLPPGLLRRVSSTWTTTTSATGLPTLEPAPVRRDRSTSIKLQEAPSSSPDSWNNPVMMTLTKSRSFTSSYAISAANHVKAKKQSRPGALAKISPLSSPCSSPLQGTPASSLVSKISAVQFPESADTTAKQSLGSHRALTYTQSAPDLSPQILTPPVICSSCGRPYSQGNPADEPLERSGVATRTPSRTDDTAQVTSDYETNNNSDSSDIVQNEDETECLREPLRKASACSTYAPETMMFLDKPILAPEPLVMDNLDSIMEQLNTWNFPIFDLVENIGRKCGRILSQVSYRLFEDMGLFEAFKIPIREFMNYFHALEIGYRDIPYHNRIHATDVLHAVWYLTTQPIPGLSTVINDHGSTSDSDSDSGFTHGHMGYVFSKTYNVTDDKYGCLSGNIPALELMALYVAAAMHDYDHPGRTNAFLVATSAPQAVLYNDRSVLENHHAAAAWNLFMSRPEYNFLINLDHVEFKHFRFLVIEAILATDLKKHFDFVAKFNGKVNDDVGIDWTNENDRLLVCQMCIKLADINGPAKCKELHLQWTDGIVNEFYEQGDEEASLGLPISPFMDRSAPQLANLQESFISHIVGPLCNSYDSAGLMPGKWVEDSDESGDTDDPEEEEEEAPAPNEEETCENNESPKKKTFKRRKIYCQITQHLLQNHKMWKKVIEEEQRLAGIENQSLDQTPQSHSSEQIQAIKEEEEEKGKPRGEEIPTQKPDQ

[7] = target: T1, Proteinase-activated receptor 1 (Homo sapiens); experiment: Inhibition of SFLLRN-NH2-stimulated PAR1-mediated platelet activation in […] assessed as surface expression of P-selectin at 10 uM after 20 mins by flow cytometry; type: cell-based
[8] = target: T2, Proteinase-activated receptor 1 (Homo sapiens, UniProt P25116); experiment: Inhibition of SFLLRN-NH2-stimulated PAR1-mediated platelet activation in […] assessed as surface expression of P-selectin after 20 mins by flow cytometry; parameters: species or system Plasma
T2 sequence (P25116 whole entry): T1 sequence (whole entry)

[9] = target: T1, Proteinase-activated receptor 1 (Homo sapiens); conditions: 3 uM; remark: listed apart in the source
[10] = target: T1, Proteinase-activated receptor 1 (Homo sapiens); conditions: Plasma, 3 uM; remark: listed apart in the source
[11] = target: T1, Proteinase-activated receptor 1 (Homo sapiens); conditions: 3 uM; remark: listed apart in the source
[12] = target: T1, Proteinase-activated receptor 1 (Homo sapiens); conditions: 3 uM; remark: listed apart in the source
[13] = target: T1, Proteinase-activated receptor 1 (Homo sapiens); conditions: 3 uM; remark: listed apart in the source
[14] = target: T1, Proteinase-activated receptor 1 (Homo sapiens); conditions: Plasma, 3 uM; remark: listed apart in the source
[15] = Solubility of the compound in phosphate buffered saline; type: physicochemical; conditions: buffer
[16] = target: T1, Proteinase-activated receptor 1 (Homo sapiens); conditions: Plasma, 3 uM; remark: listed apart in the source

## CCCC(=O)Nc1cccc(NC(=O)c2ccccc2Br)c1
[1]
  inhibition: inactive
Plasma [2]
  PPB: 97%
Plasma [3]
  Stability: 2%
[4]
  inhibition: Active
Plasma [5]
  Stability: 80%
[6]
  inhibition: inactive
[7]
  inhibition: > 99%
[8]
  IC50: 260 nM
[9]
  inhibition: inactive
[10]
  inhibition: inactive
[11]
  inhibition: inactive
[12]
  inhibition: inactive
[13]
  inhibition: Active
[14]
  inhibition: inactive
[15]
  solubility: 40 µM (≈ 14.4 µg/mL)
[16]
  inhibition: inactive

From ChEMBL document CHEMBL2046322, “Discovery of 1,3-Diaminobenzenes as Selective Inhibitors of Platelet Activation at the PAR1 Receptor” (ACS Med Chem Lett, 2012)
